ChEMBL document CHEMBL1150162, “Antimicrobial activities of naphthazarins from Arnebia euchroma” (2002)
In brackets after ≈: the same amount, converted by molar mass. Activity calls are given as the source filed them. No cut-off for these calls is given here.

Assays:
OVCAR-3 = test: Cytotoxicity against human OVCAR-3 cells after 48 hrs by MTT assay; format: functional; conditions: OVCAR-3, 48 h, read-out: CD50 (the source's name)
In short: (§1)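 Cells seeded at 5 × 10^3 per well, grown 24 h, then given 2-fold dilutions of sample for 48 h. Medium replaced with serum-free medium, MTT added (5 mg/mL stock) for 2 h at 37 °C, formazan dissolved in DMSO, OD read at 550 nm. CD50 is the concentration giving 50% reduction in net cell increase. Quadruplicate, repeated at least twice.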

Staphylococcus aureus [1] = test: Antibacterial activity against Staphylococcus aureus after 48 hrs by broth microdilution method; format: functional
Staphylococcus aureus [2] = test: Ratio of MBC to MIC for Staphylococcus aureus; format: functional
HepG2 = test: Cytotoxicity against human HepG2 cells after 48 hrs by MTT assay; format: functional; conditions: HepG2, 48 h, read-out: CD50 (the source's name); in short: as §1
Enterococcus faecium [3] = test: Antibacterial activity against vancomycin-resistant Enterococcus faecium F935 expressing VanA after 24 hrs by broth microdilution method; format: functional; conditions: F935, 24 h
In short: (§2)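 2-fold serial dilutions of test agent in LB broth, DMSO under 5% final. Inoculum about 5 × 10^5 CFU/mL, confirmed by LB agar plating. Incubated 24 h at 35 °C in ambient air. MIC is the lowest concentration with no visible growth. Three repeats; oxacillin, vancomycin and chloramphenicol as positive controls.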

HeLa = test: Cytotoxicity against human HeLa cells after 48 hrs by MTT assay; format: functional; conditions: read-out: CD50 (the source's name); in short: as §1
Enterococcus faecalis [4] = test: Antibacterial activity against vancomycin-resistant Enterococcus faecalis CKU-17 expressing VanB after 24 hrs by broth microdilution method; format: functional; conditions: CKU-17, 24 h; in short: as §2
Pseudomonas aeruginosa = test: Antibacterial activity against Pseudomonas aeruginosa up to 100 ug/mL after 24 hrs by broth microdilution method; format: functional, organism-based
In short: (§3)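 Broth microdilution with 2-fold serial dilutions in LB broth, compounds from DMSO stocks (DMSO below 5% final), inoculum about 5 × 10^5 CFU/mL. Incubated 24 h at 35 °C in ambient air. MIC is the lowest concentration with no visible growth. Experiments repeated three times.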

Escherichia coli = test: Antibacterial activity against Escherichia coli up to 100 ug/mL after 24 hrs by broth microdilution method; format: functional, organism-based; in short: as §3
Enterococcus faecium [5] = test: Antibacterial activity against vancomycin-resistant Enterococcus faecium F935 expressing VanA after 48 hrs by broth microdilution method; format: functional
Enterococcus faecalis [6] = test: Antibacterial activity against vancomycin-resistant Enterococcus faecalis CKU-17 expressing VanB after 48 hrs by broth microdilution method; format: functional
Staphylococcus aureus [7] = test: Antibacterial activity against methicillin-resistant Staphylococcus aureus 8-8S after 48 hrs by broth microdilution method; format: functional
Enterococcus faecium [8] = test: Ratio of MBC to MIC for vancomycin-resistant Enterococcus faecium F935 expressing VanA; format: functional
Enterococcus faecalis [9] = test: Antibacterial activity against Enterococcus faecalis after 48 hrs by broth microdilution method; format: functional
Staphylococcus aureus [10] = test: Antibacterial activity against methicillin-resistant Staphylococcus aureus 8-8S after 24 hrs by broth microdilution method; format: functional
In short: as §2, with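 “in […]” for “in LB”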

Enterococcus faecalis [11] = test: Antibacterial activity against Enterococcus faecalis after 24 hrs by broth microdilution method; format: functional; in short: as §2
Staphylococcus aureus [12] = test: Antibacterial activity against Staphylococcus aureus after 24 hrs by broth microdilution method; format: functional
In short: as §2, with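 “in […]” for “in LB”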

Enterococcus faecalis [13] = test: Ratio of MBC to MIC for Enterococcus faecalis; format: functional

| SMILES | CC50 (OVCAR-3) | MBC (Staphylococcus aureus [1]) | Ratio (Staphylococcus aureus [2]) | CC50 (HepG2) | MIC (Enterococcus faecium [3]) | CC50 (HeLa) | MIC (Enterococcus faecalis [4]) | Activity (Pseudomonas aeruginosa) | Activity (Escherichia coli) | MBC (Enterococcus faecium [5]; F935, 48 h) | MBC (Enterococcus faecalis [6]; CKU-17, 48 h) | MBC (Staphylococcus aureus [7]) | Ratio (Enterococcus faecium [8]) | MBC (Enterococcus faecalis [9]) | MIC (Staphylococcus aureus [10]) | MIC (Enterococcus faecalis [11]) | MIC (Staphylococcus aureus [12]) | Ratio (Enterococcus faecalis [13]) | MBC (Enterococcus faecium [5]) | MBC (Enterococcus faecalis [6]) |
| --- | --- | --- | --- | --- | --- | --- | --- | --- | --- | --- | --- | --- | --- | --- | --- | --- | --- | --- | --- | --- |
| CC(C)=CC[C@H](OC(=O)C(C)C)C1=CC(=O)c2c(O)ccc(O)c2C1=O [ISOBUTYLALKANNIN] | 2 µg/mL (≈ 5.58 µM) | 1.56 µg/mL (≈ 4.35 µM) | <=2 | 4 µg/mL (≈ 11.2 µM) | 3.13 µg/mL (≈ 8.73 µM) | 5.4 µg/mL (≈ 15.1 µM) | 3.13 µg/mL (≈ 8.73 µM) | inactive | inactive | 3.13 µg/mL (≈ 8.73 µM) | 6.25 µg/mL (≈ 17.4 µM) | 3.13 µg/mL (≈ 8.73 µM) | <=2 | 3.13 µg/mL (≈ 8.73 µM) | 1.56 µg/mL (≈ 4.35 µM) | 3.13 µg/mL (≈ 8.73 µM) | 1.56 µg/mL (≈ 4.35 µM) | <=2 | – | – |
| CN[C@H](CC(C)C)C(=O)N[C@H]1C(=O)N[C@@H](CC(N)=O)C(=O)N[C@H]2C(=O)N[C@H]3C(=O)N[C@H](C(=O)N[C@H](C(=O)O)c4cc(O)cc(O)c4-c4cc3ccc4O)[C@H](O)c3ccc(c(Cl)c3)Oc3cc2cc(c3O[C@@H]2O[C@H](CO)[C@@H](O)[C@H](O)[C@H]2O[C@H]2C[C@](C)(N)[C@H](O)[C@H](C)O2)Oc2ccc(cc2Cl)[C@H]1O [VANCOMYCIN] | – | 1.56 µg/mL (≈ 1.08 µM) | – | – | > 100 µg/mL | – | > 100 µg/mL | – | – | – | – | 1.56 µg/mL (≈ 1.08 µM) | – | inactive | 1.56 µg/mL (≈ 1.08 µM) | 3.13 µg/mL (≈ 2.16 µM) | 1.56 µg/mL (≈ 1.08 µM) | – | inactive | inactive |
| O=C(N[C@H](CO)[C@H](O)c1ccc([N+](=O)[O-])cc1)C(Cl)Cl [CHLORAMPHENICOL] | – | – | – | – | 6.25 µg/mL (≈ 19.3 µM) | – | 6.25 µg/mL (≈ 19.3 µM) | – | – | – | – | – | – | inactive | – | 6.25 µg/mL (≈ 19.3 µM) | – | – | inactive | inactive |
| CC[C@@H](C)C(=O)O[C@@H](CC=C(C)C)C1=CC(=O)c2c(O)ccc(O)c2C1=O | 1.7 µg/mL (≈ 4.56 µM) | 1.56 µg/mL (≈ 4.19 µM) | <=2 | 5 µg/mL (≈ 13.4 µM) | 3.13 µg/mL (≈ 8.4 µM) | 3.9 µg/mL (≈ 10.5 µM) | 3.13 µg/mL (≈ 8.4 µM) | inactive | inactive | 6.25 µg/mL (≈ 16.8 µM) | 6.25 µg/mL (≈ 16.8 µM) | 3.13 µg/mL (≈ 8.4 µM) | <=2 | 6.25 µg/mL (≈ 16.8 µM) | 3.13 µg/mL (≈ 8.4 µM) | 3.13 µg/mL (≈ 8.4 µM) | 1.56 µg/mL (≈ 4.19 µM) | <=2 | – | – |
| CC[C@H](C)C(=O)O[C@@H](CC=C(C)C)C1=CC(=O)c2c(O)ccc(O)c2C1=O | 0.6 µg/mL (≈ 1.61 µM) | 0.78 µg/mL (≈ 2.09 µM) | <=2 | 0.6 µg/mL (≈ 1.61 µM) | 1.56 µg/mL (≈ 4.19 µM) | 0.8 µg/mL (≈ 2.15 µM) | 1.56 µg/mL (≈ 4.19 µM) | inactive | inactive | 3.13 µg/mL (≈ 8.4 µM) | 3.13 µg/mL (≈ 8.4 µM) | 1.56 µg/mL (≈ 4.19 µM) | <=2 | 3.13 µg/mL (≈ 8.4 µM) | 1.56 µg/mL (≈ 4.19 µM) | 1.56 µg/mL (≈ 4.19 µM) | 0.78 µg/mL (≈ 2.09 µM) | <=2 | – | – |
| CC(C)=CC[C@H](OC(=O)/C=C/c1ccc2c(c1)OCO2)C1=CC(=O)c2c(O)ccc(O)c2C1=O | 1 µg/mL (≈ 2.16 µM) | 100 µg/mL (≈ 216 µM) | – | 2.1 µg/mL (≈ 4.54 µM) | 50 µg/mL (≈ 108 µM) | 1.5 µg/mL (≈ 3.24 µM) | 50 µg/mL (≈ 108 µM) | inactive | inactive | 50 µg/mL (≈ 108 µM) | 50 µg/mL (≈ 108 µM) | 50 µg/mL (≈ 108 µM) | – | > 100 µg/mL | 50 µg/mL (≈ 108 µM) | 100 µg/mL (≈ 216 µM) | 50 µg/mL (≈ 108 µM) | – | – | – |
| CC(=O)O[C@H](CC=C(C)C)C1=CC(=O)c2c(O)ccc(O)c2C1=O [ACETYLSHIKONIN] | – | 1.56 µg/mL (≈ 4.72 µM) | <=2 | – | 6.25 µg/mL (≈ 18.9 µM) | – | 6.25 µg/mL (≈ 18.9 µM) | inactive | inactive | 6.25 µg/mL (≈ 18.9 µM) | 6.25 µg/mL (≈ 18.9 µM) | 1.56 µg/mL (≈ 4.72 µM) | <=2 | 3.13 µg/mL (≈ 9.48 µM) | 1.56 µg/mL (≈ 4.72 µM) | 3.13 µg/mL (≈ 9.48 µM) | 1.56 µg/mL (≈ 4.72 µM) | <=2 | – | – |
